The record followed here is ChEMBL document CHEMBL2385024, “Antiviral alkaloids produced by the mangrove-derived fungus Cladosporium sp. PJX-41” (J Nat Prod, 2013).

pIC50: −log10 of the molar value.

In this experiment the test system is Influenza A virus. The experiment is described as follows: Antiviral activity against Influenza A virus H1N1 infected in dog MDCK cells after 48 hrs by CPE inhibition assay. The class given is functional, organism-based. In short, it runs like this:
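CPE-inhibition format against influenza A (H1N1), with ribavirin run in parallel as the positive control; activity is expressed as IC50.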
On to `CC(C)[C@@H]1NC(=O)[C@@H](C[C@]2(O)C(=O)Nc3ccccc32)n2c1nc1ccccc1c2=O` [EPI-CLADOQUINAZOLINE], for which the pIC50 (as a rule, the negative decadic logarithm of the IC50, by convention in mol/L) was 4.00.
`CC(C)=C1NC(=O)[C@@H](C[C@]2(O)c3ccccc3N3C(=O)C(C)(C)N[C@H]32)n2c1nc1ccccc1c2=O` showed a pIC50 of 4.00.
The compound `O=C1N[C@H]2c3[nH]c4ccccc4c3C[C@@H]1n1c2nc2ccccc2c1=O` showed a pIC50 of less than 3.70.
In the case of `CC(C)=C1NC(=O)[C@@H](C[C@]2(O)c3ccccc3N3C(=O)[C@H](C)N[C@H]32)n2c1nc1ccccc1c2=O`, the pIC50 was 4.09.
The value for `CC(=O)O[C@@H](c1nc2ccccc2c(=O)n1[C@@H]1C[C@]2(OC1=O)c1ccccc1N1C(=O)C(C)(C)N(O)[C@H]12)C(C)C` was 4.00.
`O=C1NC(=O)[C@H](Cc2c[nH]c3ccccc23)n2c1nc1ccccc1c2=O` showed a pIC50 of 4.07.
To `NC(=O)c1ncn([C@@H]2O[C@H](CO)[C@@H](O)[C@H]2O)n1` [RIBAVIRIN] belongs 4.06.
To `CC(=O)O[C@H](c1nc2ccccc2c(=O)n1[C@@H]1C[C@]2(OC1=O)c1ccccc1N1C(=O)[C@H](C)N[C@H]12)C(C)C` [DEOXYNORTRYPTOQUIVALINE] belongs 4.06.
With `O=C1NCc2nc3ccccc3c(=O)n2[C@@H]1Cc1c[nH]c2ccccc12`, the pIC50 is 4.00.
The value for `CC(C)[C@H]1NC(=O)[C@@H](C[C@]2(O)C(=O)Nc3ccccc32)n2c1nc1ccccc1c2=O` [CLADOQUINAZOLINE] was 4.00.
`O=C1N[C@@H](O)c2nc3ccccc3c(=O)n2[C@@H]1Cc1c[nH]c2ccccc12` had a pIC50 of 4.00.
In turn, `CC(=O)O[C@H](c1nc2ccccc2c(=O)n1[C@@H]1C[C@]2(OC1=O)c1ccccc1N1C(=O)C(C)(C)N(O)[C@H]12)C(C)C` [TRYPTOQUIVALINE] had a pIC50 of 4.05.
Compound `O=C1NC(=O)[C@@H](Cc2c[nH]c3ccccc23)n2c1nc1ccccc1c2=O` had a pIC50 of 4.00.
The value for `O=C1N[C@@H]2c3nc4ccccc4c(=O)n3[C@H]1CC21c2ccccc2N2C(=O)[C@@H]3CCCN3[C@H]21` (stereo not given in full) was 4.09; that for `CC(=O)O[C@H](c1nc2ccccc2c(=O)n1[C@@H]1C[C@]2(OC1=O)c1ccccc1N1C(=O)C(C)(C)N[C@H]12)C(C)C` [DEOXYTRYPTOQUIVALINE] was 4.07.
